Reference: article PMC11661456 (Science Advances, 2024)
“Also recorded” adds a separate entry of the source.

Legend:
AbBioC = biological target: T1, AbBioC (Acinetobacter baumannii, UniProt A0A1E3M3A7); test: Isothermal titration calorimetry of ligand binding to AbBioC; design: species or system A. baumannii; conditions: for binding stoichiometry (N): ITC, single binding site model, mean ± SD (n = 3)
T1 sequence (A0A1E3M3A7 1-249): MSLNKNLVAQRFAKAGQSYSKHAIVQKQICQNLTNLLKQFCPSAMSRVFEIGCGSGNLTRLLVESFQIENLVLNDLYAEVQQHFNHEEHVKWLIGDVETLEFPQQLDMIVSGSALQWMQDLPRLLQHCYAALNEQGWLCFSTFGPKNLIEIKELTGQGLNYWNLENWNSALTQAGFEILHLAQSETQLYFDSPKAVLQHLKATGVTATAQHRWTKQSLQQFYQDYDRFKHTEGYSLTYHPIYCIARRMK
Outline: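 His6-SUMO-tagged AbBioC, Ni-NTA purified. ITC at 25°C in 20 mM tris (pH 8.0), 300 mM NaCl. AbBioC (20 μM) in cell, titrated with SAM or test compound (200 μM) in 20 injections: 0.4 μl first, then 2.0 μl every 120 s. Data fitted to single-site model; N and Kd given as mean ± SD of three replicates.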

AbBioC methyltransferase = biological target: T2, AbBioC methyltransferase (Acinetobacter baumannii, UniProt A0A1E3M3A7); format: biochemical, A. baumannii
T2 sequence (A0A1E3M3A7 1-249): T1 sequence (A0A1E3M3A7 1-249)

[1] = system: bioC-expressing bacterium; test: Effect of free SIN on viability of bioC-expressing bacterium; format: cell-based; conditions: free (not nanoparticle-loaded) SIN
BcBioC = conditions: in vitro; cited from earlier work
A. baumannii = test: Colistin E-test; format: cell-based
K. pneumoniae = test: Colistin E-test; format: cell-based; conditions: ATCC 43816 upon MCR-1 expression
[2] = system: mcr-1–expressing A. baumannii; test: Bacterial lysis assay, mcr-1-expressing A. baumannii; format: cell-based
Outline: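 mcr-1–bearing A. baumannii and its ΔbioC mutant washed three times in biotin-free PBS, then seeded at 2 × 10^8 CFU/ml into 2 ml PBS with or without colistin (8 μg/ml). PBS-only groups served as untreated controls. Positive control arms used a reference inhibitor (4 μg/ml) alone, colistin (8 μg/ml) alone, or both together.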

[3] = system: mcr-1–harboring K. pneumoniae; test: Bacterial lysis assay, mcr-1-harboring K. pneumoniae; format: cell-based; conditions: colistin 8 μg/ml; MCR-1-expressing K. pneumoniae ΔbioC (FYJ6186)

With Nc1ncnc2c1ncn2[C@@H]1O[C@H](C[C@@H](N)CC[C@H](N)C(=O)O)[C@@H](O)[C@H]1O [SIN, sinefungin] the Kd (AbBioC) was 808 ± 135 nM, the “binding affinity of SIN compared with SAM (fold, Kd)” value (AbBioC; ITC Kd of SIN versus the physiological ligand SAM) was “around threefold” and the “binding stoichiometry (N)” value (AbBioC) was 1.180 ± 0.008. The Ki (AbBioC methyltransferase) was ~370 nM, the “effect on the ability of AbBioC to initiate biotin synthesis” value (AbBioC methyltransferase; DTB/biotin bioassay, in vitro reconstituted system) was “efficiently interferes; also recorded: effectively kills AbBioC” and the “ability of free SIN to diminish bacterial viability” value [1] was “inability”. For the same molecule, the “inactivation of BcBioC enzyme” value (BcBioC) was “efficiently inactivate”.

For C[S+](CC[C@H](N)C(=O)[O-])C[C@H]1O[C@@H](n2cnc3c(N)ncnc32)[C@H](O)[C@@H]1O (stereo partly drawn) [SAM, S-adenosyl-L-methionine], the Kd (AbBioC) was 2570 ± 750 nM and the “binding stoichiometry (N)” value (AbBioC) was 0.95 ± 0.13.

In the case of colistin, the “colistin MIC (E-test)” value (A. baumannii; AB18PR065 + mcr-4.3, 0.2% glu M9) is reported as 8.0 µg/mL, the “colistin MIC (E-test)” value (A. baumannii; ATCC 17978 + plasmid-borne mcr-1, LB) is reported as 4.0 µg/mL and the “colistin MIC (E-test)” value (A. baumannii; ATCC 17978 without mcr-1, LB) is reported as 0.5 µg/mL. For the same molecule, the “colistin MIC (E-test)” value (K. pneumoniae) was 32 µg/mL, the “bacterial lysis / viability” value ([2]; colistin 8 μg/ml alone, FYJ6179 in PBS, 20 hours) was “neither MAC13772 inhibitor (4 μg/ml) nor colistin (8 μg/ml) lysed bacterial cells” and the “bacterial killing by colistin of the ΔbioC mutant” value ([2]; colistin 8 μg/ml, mcr-1–expressing A. baumannii ΔbioC (FYJ6181)) was “resensitize; also recorded: vulnerability”. For the same molecule, the “bacterial killing by colistin of the ΔbioC mutant” value [3] was “fails to render the K. pneumoniae ΔbioC mutant insusceptible”.
